# Measurements as given in ChEMBL document CHEMBL5715959, “Inhibition of histone methyltransferase EZH2 in Schistosoma mansoni in vitro by GSK343 reduces egg laying and decreases the expression of genes implicated in DNA replication and noncoding RNA metabolism” (2018).
# Calls of active or inactive are those of the source. The calls are words filed in the database; no cut-off is given here.
# How the values were obtained:
# Schistosoma mansoni [1] = assay: Antischistosomal activity against adult Schistosoma mansoni assessed as decreased motility at 20 uM incubated for 48 hrs by inverted microscope analysis relative to control; type: functional; parameters: scale not given: the % may be the effect or the level left
# How it was run: (§1)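 Paired adult worms were cultured in RPMI/10% FBS with antibiotics at 37°C, 5% CO2, with GSK343 or 0.1% DMSO. They were viewed by inverted microscope at 3, 6, 12, 24 and 48 h. Motility was scored on a 0–3 scale (3 full movement, 1.5 partial or immobile but alive, 0 dead); death meant no movement over more than 2 min. Pairing was recorded. Three experiments, each with 10 pairs; mean ± SD.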
# Schistosoma mansoni [2] = assay: Antischistosomal activity against adult Schistosoma mansoni assessed as decreased motility incubated for 24 hrs by inverted microscope analysis relative to control; type: functional; parameters: scale not given: the % may be the effect or the level left; how it was run: as §1
# Schistosoma mansoni [3] = assay: Antischistosomal activity against adult Schistosoma mansoni assessed as dead worms incubated for 24 hrs by inverted microscope analysis; type: functional, organism-based; how it was run: as §1
# Schistosoma mansoni [4] = assay: Antischistosomal activity against adult Schistosoma mansoni assessed as drastic reduction in pairing of couples at 50 uM incubated for 3 hrs by inverted microscope analysis relative to control; type: functional; parameters: scale not given: the % may be the effect or the level left; how it was run: as §1
# Schistosoma mansoni [5] = assay: Antischistosomal activity against adult male Schistosoma mansoni assessed as presence of deep chasms between the dorsal tubercles at 20 uM incubated for 48 hrs by scanning electron microscopy analysis; type: functional, organism-based
# How it was run: (§2)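 Adult couples were taken by perfusion into supplemented RPMI, one couple per well, and adapted 2 h at 37°C, 5% CO2. They were exposed to 20 μM GSK343 or 0.1% DMSO for 24 and 48 h. Fixation used modified Karnovsky with osmium post-fix, followed by ethanol dehydration, critical-point drying, gold sputtering and scanning electron microscopy of tegument surfaces.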
# Schistosoma mansoni [6] = assay: Antischistosomal activity against adult female Schistosoma mansoni assessed as presence of peeling in dorsal region at 20 uM incubated for 24 to 48 hrs by scanning electron microscopy analysis; type: functional, organism-based; conditions: time 24-48 hrs; how it was run: as §2
# Schistosoma mansoni [7] = assay: Antischistosomal activity against adult female Schistosoma mansoni assessed as rupture of blisters in dorsal region at 20 uM incubated for 24 to 48 hrs by scanning electron microscopy analysis; type: functional, organism-based; conditions: time 24-48 hrs; how it was run: as §2
# Schistosoma mansoni [8] = assay: Antischistosomal activity against adult female Schistosoma mansoni assessed as presence of fissures in egg shell at 20 uM incubated for 24 to 48 hrs by scanning electron microscopy analysis; type: functional, organism-based; conditions: time 24-48 hrs
# How it was run: (§3)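 Eggs released by couples kept 24 or 48 h with 20 μM GSK343 or 0.1% DMSO in supplemented RPMI were fixed in modified Karnovsky with osmium post-fix. They were dehydrated, critical-point dried, gold-coated and imaged by SEM; total egg area dimension was measured.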
# Schistosoma mansoni [9] = assay: Antischistosomal activity against adult female Schistosoma mansoni assessed as reduction in area dimension of egg at 20 uM incubated for 24 to 48 hrs by scanning electron microscopy analysis relative to control; type: functional; parameters: scale not given: the % may be the effect or the level left; conditions: time 24-48 hrs; how it was run: as §3
# Schistosoma mansoni [10] = assay: Antischistosomal activity against juvenile Schistosoma mansoni assessed as destroyed oral sucker at 20 to 50 uM incubated for 48 hrs by scanning electron microscopy analysis; type: functional, organism-based; conditions: in the assay text read “at 50 uM” for “at 20 to 50 uM”
# How it was run: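 Juvenile worms recovered by perfusion, five per well in supplemented RPMI (10% FBS, antibiotics, 37°C, 5% CO2), 2 h adaptation, then exposed 48 h to compound or 0.1% DMSO. Fixed in modified Karnovsky reagent (pH 7.4), washed in cacodylate buffer, post-fixed 1 h in 1% osmium tetroxide, ethanol-dehydrated, critical-point dried, gold-sputtered and imaged by scanning electron microscopy.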
# Schistosoma mansoni [11] = assay: Cytotoxicity against juvenile Schistosoma mansoni assessed as decrease in viability at 20 to 50 uM incubated for 24 hrs by CellTiter-Glo Luminescent assay relative to control; type: functional; conditions: dose 20-50 µM
# How it was run: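 Perfused juvenile worms cultured in supplemented RPMI (10% FBS, 37°C, 5% CO2), exposed 24 or 48 h to compound or 0.1% DMSO. Total parasite ATP read by luminescence, given as % of vehicle; three replicate experiments of 10 juveniles each, mean ± SD.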
# Schistosoma mansoni [12] = assay: Antischistosomal activity against Schistosoma mansoni assessed as loss of spines at 20 uM incubated for 24 hrs by scanning electron microscopy analysis; type: functional, organism-based
# How it was run: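 Newly transformed schistosomula were held 16 h in M169 with 2% FBS, serotonin, hypoxanthine, hydrocortisone, triiodothyronine and antibiotics at 37°C, 5% CO2, at 2,000 per well. They were then exposed to 20 μM GSK343 or 0.1% DMSO for 24 and 48 h. Fixation was modified Karnovsky (pH 7.4) with 1% osmium post-fix, then ethanol dehydration, critical-point drying, gold coating and SEM. Lengths came from three experiments, each with 20 schistosomula.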
# Schistosoma mansoni [13] = assay: Antischistosomal activity against adult Schistosoma mansoni assessed as decreased H3K27me3 level at 20 uM incubated for 48 hrs by Western blotting analysis; type: functional, organism-based
# How it was run: (§4)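 Fifty adult worm pairs were treated 48 h with 20 μM GSK343 or vehicle in supplemented RPMI/10% FBS, then lysed in Triton buffer. Nuclear pellets were acid-extracted overnight in 0.25 M HCl at 4°C and histones were TCA-concentrated. 10 μg went on 15% SDS-PAGE and nitrocellulose, probed with anti-H3K27me3, K9ac, K27ac or K4me3, then IRDye secondaries; infrared densitometry was normalized to anti-H3. Three biological replicates; t-test.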
# Schistosoma mansoni [14] = assay: Antischistosomal activity against adult Schistosoma mansoni assessed as increased H3K27ac level at 20 uM incubated for 48 hrs by Western blotting analysis; type: functional, organism-based; how it was run: as §4
# Schistosoma mansoni [15] = assay: Antischistosomal activity against Schistosoma mansoni assessed as increased H3K9ac level in schistosomula at 20 uM incubated for 48 hrs by Western blotting analysis; type: functional, organism-based
# How it was run: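 About 10,000 schistosomula were treated 48 h with 20 μM GSK343 or vehicle, then sonicated in Triton X-100 lysis buffer with PMSF and protease inhibitors. Supernatant nuclear extract (BCA-quantified, 10 μg) was run on 15% SDS-PAGE and blotted to nitrocellulose. Blots were probed with mark-specific monoclonal antibodies, then IRDye secondaries; infrared imaging was used and signals were normalized to total H3. t-test.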
# Schistosoma mansoni [16] = assay: Antischistosomal activity against adult Schistosoma mansoni assessed as increased H3K4me3 level at 20 uM incubated for 48 hrs by Western blotting analysis; type: functional, organism-based; how it was run: as §4
# Schistosoma mansoni [17] = assay: Antischistosomal activity against female Schistosoma mansoni assessed as down-regulated ESP mRNA level at 20 uM incubated for 48 hrs by RT-qPCR analysis; type: functional, organism-based
# How it was run: (§5)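 Schistosomula (supplemented M169) or adult worms (supplemented RPMI) were treated 48 h with 20 μM GSK343 or 0.1% DMSO at 37°C, 5% CO2. qPCR normalizer genes were chosen from RNA-seq data as those with TPM >1 and a treated/control ratio of 0.9–1.1 that were not differentially expressed. Relative expression was calculated by comparative Ct; significance by t-test.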
# Schistosoma mansoni [18] = assay: Antischistosomal activity against female Schistosoma mansoni assessed as down-regulated nanos mRNA level at 20 uM incubated for 48 hrs by RT-qPCR analysis; type: functional, organism-based; how it was run: as §5
# Schistosoma mansoni [19] = assay: Antischistosomal activity against female Schistosoma mansoni assessed as down-regulated EEFB1 mRNA level at 20 uM incubated for 48 hrs by RT-qPCR analysis; type: functional, organism-based; how it was run: as §5
# Schistosoma mansoni [20] = assay: Antischistosomal activity against Schistosoma mansoni assessed as down-regulated Val7 mRNA level in schistosomula at 20 uM incubated for 48 hrs by RT-qPCR analysis; type: functional, organism-based; how it was run: as §5
# Schistosoma mansoni [21] = assay: Cytotoxicity against Schistosoma mansoni assessed as decrease in viability at 20 uM incubated for 2 days relative to control; conditions: time 2 day
compound,measurement,setting,value
CCCc1cc(C)[nH]c(=O)c1CNC(=O)c1cc(-c2ccnc(N3CCN(C)CC3)c2)cc2c1cnn2C(C)C,Activity,Schistosoma mansoni [1],~40%
same,Activity,Schistosoma mansoni [2],50%
same,Activity,Schistosoma mansoni [3],Active
same,Activity,Schistosoma mansoni [4],~0%
same,Activity,Schistosoma mansoni [5],Active
same,Activity,Schistosoma mansoni [6],Active
same,Activity,Schistosoma mansoni [7],Active
same,Activity,Schistosoma mansoni [8],Active
same,Activity,Schistosoma mansoni [9],30%
same,Activity,Schistosoma mansoni [10],Active
same,Activity,Schistosoma mansoni [11],20%
same,Activity,Schistosoma mansoni [12],Active
same,Activity,Schistosoma mansoni [13],Active
same,Activity,Schistosoma mansoni [14],Active
same,Activity,Schistosoma mansoni [15],Active
same,Activity,Schistosoma mansoni [16],Active
same,Activity,Schistosoma mansoni [17],Active
same,Activity,Schistosoma mansoni [18],Active
same,Activity,Schistosoma mansoni [19],Active
same,Activity,Schistosoma mansoni [20],Active
same,Activity,Schistosoma mansoni [21],<20%
